Measured values from ChEMBL document CHEMBL1135816, “6-Aryl-1,4-dihydro-benzo[d][1,3]oxazin- 2-ones: a novel class of potent, selective, and orally active nonsteroidal progesterone receptor antagonists” (J Med Chem, 2002).

Experiments:
[1] = target: T1, Progesterone receptor (Rattus norvegicus) (UniProt Q63449); assay: Inhibitory activity against progesterone receptor (PR) in ovariectomized mature female rat decidualization model; assay type: functional
T1 sequence (whole entry): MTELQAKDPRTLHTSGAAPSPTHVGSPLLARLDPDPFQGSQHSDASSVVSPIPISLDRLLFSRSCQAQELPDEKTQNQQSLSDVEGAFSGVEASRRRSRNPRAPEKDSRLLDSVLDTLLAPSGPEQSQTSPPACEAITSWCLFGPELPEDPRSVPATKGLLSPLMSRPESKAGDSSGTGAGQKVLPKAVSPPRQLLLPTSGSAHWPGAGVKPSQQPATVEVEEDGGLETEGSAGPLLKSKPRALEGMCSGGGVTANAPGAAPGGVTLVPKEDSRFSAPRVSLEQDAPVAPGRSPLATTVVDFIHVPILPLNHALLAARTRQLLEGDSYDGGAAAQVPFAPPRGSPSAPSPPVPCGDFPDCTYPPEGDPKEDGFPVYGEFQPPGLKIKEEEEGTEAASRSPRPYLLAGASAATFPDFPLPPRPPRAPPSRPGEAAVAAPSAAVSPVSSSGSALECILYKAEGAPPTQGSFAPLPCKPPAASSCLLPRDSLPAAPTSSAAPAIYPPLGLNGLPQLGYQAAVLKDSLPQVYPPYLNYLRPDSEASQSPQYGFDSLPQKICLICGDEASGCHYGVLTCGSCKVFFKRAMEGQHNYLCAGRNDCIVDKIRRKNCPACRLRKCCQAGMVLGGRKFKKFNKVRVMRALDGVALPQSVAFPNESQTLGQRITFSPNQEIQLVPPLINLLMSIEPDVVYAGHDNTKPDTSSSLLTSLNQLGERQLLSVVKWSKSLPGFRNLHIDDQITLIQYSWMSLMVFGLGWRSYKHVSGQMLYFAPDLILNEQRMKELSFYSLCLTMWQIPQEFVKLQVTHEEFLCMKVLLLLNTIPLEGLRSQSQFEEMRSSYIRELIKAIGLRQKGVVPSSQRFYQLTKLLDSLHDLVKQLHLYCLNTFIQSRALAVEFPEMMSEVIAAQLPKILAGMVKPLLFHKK
How it was run: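 Ovariectomized mature rats dosed orally for 7 days, with progesterone 5.6 mg/kg SC given alongside; vehicle-only controls. Decidual response (D/C) measured 24 h after the final treatment, seven animals per point. ED50 averaged from at least duplicate determinations.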

Progesterone receptor [2] = target: T2, Progesterone receptor (Homo sapiens, UniProt P06401); assay: Antagonist activity against progesterone receptor (PR) in an assay using PRE-luciferase plasmid co-transfected CV-1 cells; assay type: functional, cell-based
T2 sequence (P06401 whole entry): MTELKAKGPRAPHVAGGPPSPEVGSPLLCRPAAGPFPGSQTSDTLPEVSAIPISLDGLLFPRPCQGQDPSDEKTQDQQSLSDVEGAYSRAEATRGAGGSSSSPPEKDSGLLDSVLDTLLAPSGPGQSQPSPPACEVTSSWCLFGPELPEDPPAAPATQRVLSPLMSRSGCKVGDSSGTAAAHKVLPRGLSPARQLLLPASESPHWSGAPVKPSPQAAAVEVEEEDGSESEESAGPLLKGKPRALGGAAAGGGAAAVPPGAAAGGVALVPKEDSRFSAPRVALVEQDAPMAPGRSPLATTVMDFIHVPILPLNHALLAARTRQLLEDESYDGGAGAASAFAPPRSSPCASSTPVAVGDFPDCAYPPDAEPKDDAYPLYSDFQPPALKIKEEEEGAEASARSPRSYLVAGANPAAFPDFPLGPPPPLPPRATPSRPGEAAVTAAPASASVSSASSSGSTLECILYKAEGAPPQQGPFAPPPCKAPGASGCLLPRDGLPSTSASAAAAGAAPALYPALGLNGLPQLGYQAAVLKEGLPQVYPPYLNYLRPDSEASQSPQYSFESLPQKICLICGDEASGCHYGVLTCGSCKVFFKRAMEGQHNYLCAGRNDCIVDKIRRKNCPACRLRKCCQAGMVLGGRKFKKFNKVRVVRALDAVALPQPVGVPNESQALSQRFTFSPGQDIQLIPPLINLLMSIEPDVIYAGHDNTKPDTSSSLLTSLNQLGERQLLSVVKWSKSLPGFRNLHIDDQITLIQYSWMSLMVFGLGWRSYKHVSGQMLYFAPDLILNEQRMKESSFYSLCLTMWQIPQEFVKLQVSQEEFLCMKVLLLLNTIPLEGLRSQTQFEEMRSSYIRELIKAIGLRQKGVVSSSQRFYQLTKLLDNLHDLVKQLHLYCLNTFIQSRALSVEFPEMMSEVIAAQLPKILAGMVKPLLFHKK
How it was run: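 CV-1 cells cotransfected with hPR and PRE-luciferase plasmids, luciferase read-out; IC50 averaged from at least duplicate determinations.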

Progesterone receptor [3] = target: T2, Progesterone receptor; assay: Antagonist activity against the Progesterone Receptor (PR); assay type: functional
How it was run: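 Antagonism run in CV-1 cells co-transfected with hPR and PRE-luciferase plasmids, with luciferase read-out; IC50 taken as the mean of at least duplicate determinations.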

Androgen receptor = target: T3, Androgen receptor (Homo sapiens, UniProt P10275); assay: Antagonist activity against the Androgen Receptor (AR)
T3 sequence (P10275 whole entry): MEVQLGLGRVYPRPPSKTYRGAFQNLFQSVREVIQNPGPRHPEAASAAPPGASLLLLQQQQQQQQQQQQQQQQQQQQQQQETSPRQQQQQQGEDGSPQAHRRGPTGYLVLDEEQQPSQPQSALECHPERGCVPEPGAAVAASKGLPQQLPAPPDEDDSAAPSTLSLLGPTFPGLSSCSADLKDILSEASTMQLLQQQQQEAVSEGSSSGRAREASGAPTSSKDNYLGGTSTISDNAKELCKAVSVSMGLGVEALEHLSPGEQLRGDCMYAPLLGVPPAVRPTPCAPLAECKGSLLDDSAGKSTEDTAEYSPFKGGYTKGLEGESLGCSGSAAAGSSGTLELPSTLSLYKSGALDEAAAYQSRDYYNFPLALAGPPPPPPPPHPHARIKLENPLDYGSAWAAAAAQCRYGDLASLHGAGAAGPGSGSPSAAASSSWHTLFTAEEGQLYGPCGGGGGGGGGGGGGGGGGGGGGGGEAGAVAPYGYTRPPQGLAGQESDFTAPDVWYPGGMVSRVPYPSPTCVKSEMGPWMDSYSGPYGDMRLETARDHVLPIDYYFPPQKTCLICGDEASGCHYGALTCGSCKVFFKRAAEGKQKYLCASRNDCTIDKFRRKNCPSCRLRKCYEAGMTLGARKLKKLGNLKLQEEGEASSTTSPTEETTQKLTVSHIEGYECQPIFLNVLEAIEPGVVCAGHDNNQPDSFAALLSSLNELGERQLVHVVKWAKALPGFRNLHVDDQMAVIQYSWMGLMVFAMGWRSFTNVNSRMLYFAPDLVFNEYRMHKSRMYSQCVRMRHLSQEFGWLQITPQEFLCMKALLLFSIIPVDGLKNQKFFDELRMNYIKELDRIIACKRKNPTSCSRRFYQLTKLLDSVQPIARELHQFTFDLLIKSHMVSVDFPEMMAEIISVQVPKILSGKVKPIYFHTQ

Row | SMILES | ED50 [1] | IC50 (Progesterone receptor [2]) | IC50 (Progesterone receptor [3]) | IC50 (Androgen receptor)
1 | CC1(C)OC(=O)Nc2ccc(-c3cc(F)cc(C#N)c3)cc21 | 0.3 mg/kg | 15.9 nM | 15.9 nM | 1290 nM
2 | CC1(C)OC(=O)Nc2ccc(-c3csc(C#N)c3)cc21 | 1.7 mg/kg | 6.7 nM | 6.7 nM | 280 nM
3 | CC1(C)OC(=O)Nc2ccc(-c3coc(C#N)c3)cc21 | 0.9 mg/kg | 40.2 nM | 40.2 nM | 129 nM
4 | CC1(C)OC(=O)Nc2ccc(-c3ccc(F)c(Cl)c3)cc21 | 1 mg/kg | – | – | 207 nM
